Test results from ChEMBL document CHEMBL3124843, “Synthesis, cytostatic, antimicrobial, and anti-HCV activity of 6-substituted 7-(het)aryl-7-deazapurine ribonucleosides” (J Med Chem, 2014).
The source made the active and inactive calls. No rule for the calls is given here.

How the values were obtained:
Escherichia coli [1] = test: Antibacterial activity against Escherichia coli CCM 3954 after 24 hrs; assay type: functional, organism-based
[2] = Cytostatic activity against human CEM-DNR-bulk cells after 72 hrs by MTT assay; assay type: functional, cell-based
How it was run: (§1)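 IC50 is the concentration that cuts cell growth by 50%, read by quantitative metabolic MTT staining after a 3-day treatment. The resistant sublines were made by raising the concentration of the cytotoxic drug step by step. CEM-DNR-bulk (daunorubicin-selected) stably overexpresses mrp-1. K562-TAX (paclitaxel-selected) expresses only mdr-1. HCT116p53−/− carries null p53 alleles. BJ and MRC-5 are nonmalignant fibroblasts.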

K562 [3] = test: Cytostatic activity against paclitaxel-resistant human K562 cells after 72 hrs by MTT assay; assay type: functional, cell-based; conditions: K562, 72 h; how it was run: as §1
Pseudomonas aeruginosa [4] = test: Antibacterial activity against Pseudomonas aeruginosa CCM 3955 after 24 hrs; assay type: functional, organism-based
Pichia kudriavzevii = test: Antifungal activity against Candida crusei after 48 hrs; assay type: functional, organism-based
[5] = system: Staphylococcus haemolyticus; test: Antibacterial activity against methicillin-resistant Staphylococcus haemolyticus A/16568 after 24 hrs; assay type: functional, organism-based
BJ = test: Cytostatic activity against human BJ cells after 72 hrs by MTT assay; assay type: ADME, cell-based; how it was run: as §1
Hepatitis C virus [6] = test: Antiviral activity against Hepatitis C virus subtype 1b infected in human HuH7 cells; assay type: functional, organism-based, Hepacivirus hominis; conditions: genotype 1b, Huh-7
Hepatitis C virus [7] = test: Antiviral activity against Hepatitis C virus subtype 2a infected in human HuH7 cells; assay type: functional, organism-based, Hepacivirus hominis; conditions: genotype 2a, Huh-7
[8] = Cytotoxicity against human HuH7 cells infected with Hepatitis C virus subtype 2a; assay type: cell-based, Huh-7
Candida tropicalis = test: Antifungal activity against Candida tropicalis after 48 hrs; assay type: functional, organism-based
[9] = Cytotoxicity against human HuH7 cells infected with Hepatitis C virus subtype 1b; assay type: cell-based, Huh-7
HL-60 = test: Antiproliferative activity against human HL60 cells after 72 hrs by XTT assay; assay type: functional, cell-based; conditions: HL-60, 72 h
How it was run: (§2)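 Antiproliferative test on HL-60 promyelocytic leukemia and HeLa S3 cervical carcinoma cells growing in liquid suspension.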

Candida albicans = test: Antifungal activity against Candida albicans after 48 hrs; assay type: functional, organism-based
[10] = Antiproliferative activity against human HeLaS3 cells after 72 hrs by XTT assay; assay type: functional, cell-based; conditions: HeLa S3, 72 h; how it was run: as §2
MRC5 = test: Cytostatic activity against human MRC5 cells after 72 hrs by MTT assay; assay type: ADME, cell-based; conditions: MRC5, 72 h; how it was run: as §1
Staphylococcus aureus [11] = test: Antibacterial activity against Staphylococcus aureus CCM 3953 after 24 hrs; assay type: functional, organism-based
CCRF-CEM = test: Cytostatic activity against human CCRF-CEM cells after 72 hrs by MTT assay; assay type: functional, cell-based; how it was run: as §1
Staphylococcus aureus [12] = test: Antibacterial activity against methicillin-resistant Staphylococcus aureus MRSA 4591 after 24 hrs; assay type: functional, organism-based
K562 [13] = test: Cytostatic activity against human K562 cells after 72 hrs by MTT assay; assay type: functional, cell-based; conditions: K562, 72 h; how it was run: as §1
Enterococcus faecalis = test: Antibacterial activity against Enterococcus faecalis CCM 4224 after 24 hrs; assay type: functional, organism-based
Pseudomonas aeruginosa [14] = test: Antibacterial activity against multi-resistant Pseudomonas aeruginosa A/16575 after 24 hrs; assay type: functional, organism-based
HCT-116 [15] = test: Cytostatic activity against human HCT116 cells after 72 hrs by MTT assay; assay type: functional, cell-based; conditions: HCT-116, 72 h; how it was run: as §1
Escherichia coli [16] = test: Antibacterial activity against multi-resistant Escherichia coli C/16702 after 24 hrs; assay type: functional, organism-based
A549 = test: Cytostatic activity against human A549 cells after 72 hrs by MTT assay; assay type: functional, cell-based; conditions: A549, 72 h; how it was run: as §1
HCT-116 [17] = test: Cytostatic activity against p53-deficient human HCT116 cells after 72 hrs by MTT assay; assay type: functional, cell-based; conditions: HCT-116, 72 h; how it was run: as §1
HepG2 = test: Antiproliferative activity against human HepG2 cells after 72 hrs by XTT assay; assay type: functional, cell-based; conditions: HepG2, 72 h
Candida parapsilosis = test: Antifungal activity against Candida parapsilosis after 48 hrs; assay type: functional, organism-based

Structure (SMILES)	Activity (Escherichia coli [1])	IC50 [2] [µM]	IC50 (K562 [3]) [µM]	Activity (Pseudomonas aeruginosa [4])	Activity (Pichia kudriavzevii)	Activity [5]	IC50 (BJ) [µM]	EC50 (Hepatitis C virus [6]) [µM]	EC50 (Hepatitis C virus [7]) [µM]	CC50 [8] [µM]	Activity (Candida tropicalis)	CC50 [9] [µM]	IC50 (HL-60) [µM]	Activity (Candida albicans)	IC50 [10] [µM]	IC50 (MRC5) [µM]	Activity (Staphylococcus aureus [11])	IC50 (CCRF-CEM) [µM]	Activity (Staphylococcus aureus [12])	IC50 (K562 [13]) [µM]	further results
CSc1ncnc2c1ccn2[C@@H]1O[C@H](CO)[C@@H](O)[C@H]1O	inactive	3.61	0.1	inactive	inactive	inactive	> 100	29.9	> 44	> 44	inactive	> 44	7.19	inactive	11.9	> 100	inactive	> 20	inactive	> 20	Activity (Enterococcus faecalis): inactive; Activity (Pseudomonas aeruginosa [14]): inactive; IC50 (HCT-116 [15]): > 20 µM; Activity (Escherichia coli [16]): inactive; IC50 (A549): > 20 µM; IC50 (HCT-116 [17]): > 20 µM; IC50 (HepG2): > 20 µM; Activity (Candida parapsilosis): inactive
Nc1nc(N)c2c(-c3ccsc3)cn([C@@H]3O[C@H](CO)[C@@H](O)[C@H]3O)c2n1	inactive	> 20	> 20	inactive	inactive	inactive	> 100	> 44	> 44	> 44	inactive	> 44	> 20	inactive	> 20	> 100	inactive	> 20	inactive	> 20	Activity (Enterococcus faecalis): inactive; Activity (Pseudomonas aeruginosa [14]): inactive; IC50 (HCT-116 [15]): > 20 µM; Activity (Escherichia coli [16]): inactive; IC50 (A549): > 100 µM; IC50 (HCT-116 [17]): > 20 µM; IC50 (HepG2): > 20 µM; Activity (Candida parapsilosis): inactive
Cc1ncnc2c1c(-c1ccco1)cn2[C@@H]1O[C@H](CO)[C@@H](O)[C@H]1O	inactive	0.07	0.11	inactive	inactive	inactive	0.07	0.07	0.15	43.6	inactive	6.62	0.21	inactive	1.33	0.61	inactive	0.04	inactive	0.04	Activity (Enterococcus faecalis): inactive; Activity (Pseudomonas aeruginosa [14]): inactive; IC50 (HCT-116 [15]): 0.04 µM; Activity (Escherichia coli [16]): inactive; IC50 (A549): 0.11 µM; IC50 (HCT-116 [17]): 0.04 µM; IC50 (HepG2): 0.3 µM; Activity (Candida parapsilosis): inactive
O=c1[nH]cnc2c1c(-c1ccccc1)cn2[C@@H]1O[C@H](CO)[C@@H](O)[C@H]1O	inactive	> 20	> 20	inactive	inactive	inactive	> 100	> 44	> 44	> 44	inactive	> 44	> 20	inactive	> 20	> 100	inactive	> 100	inactive	> 20	Activity (Enterococcus faecalis): inactive; Activity (Pseudomonas aeruginosa [14]): inactive; IC50 (HCT-116 [15]): > 100 µM; Activity (Escherichia coli [16]): inactive; IC50 (A549): > 100 µM; IC50 (HCT-116 [17]): > 20 µM; IC50 (HepG2): > 20 µM; Activity (Candida parapsilosis): inactive
CNc1ncnc2c1ccn2[C@@H]1O[C@H](CO)[C@@H](O)[C@H]1O	inactive	4.89	0.92	inactive	inactive	inactive	91.4	0.82	> 44	> 44	inactive	> 44	12.8	inactive	> 20	97.8	inactive	> 20	inactive	> 20	Activity (Enterococcus faecalis): inactive; Activity (Pseudomonas aeruginosa [14]): inactive; IC50 (HCT-116 [15]): > 20 µM; Activity (Escherichia coli [16]): inactive; IC50 (A549): > 20 µM; IC50 (HCT-116 [17]): > 20 µM; IC50 (HepG2): > 20 µM; Activity (Candida parapsilosis): inactive
COc1ncnc2c1c(-c1cc3ccccc3o1)cn2[C@@H]1O[C@H](CO)[C@@H](O)[C@H]1O	inactive	10.8	13.1	inactive	inactive	inactive	22.4	2.64	10.2	> 44	inactive	> 44	4.47	inactive	9.24	65.6	inactive	5.37	inactive	20.9	Activity (Enterococcus faecalis): inactive; Activity (Pseudomonas aeruginosa [14]): inactive; IC50 (HCT-116 [15]): 13.8 µM; Activity (Escherichia coli [16]): inactive; IC50 (A549): 17.7 µM; IC50 (HCT-116 [17]): 14.5 µM; IC50 (HepG2): > 20 µM; Activity (Candida parapsilosis): inactive
CNc1ncnc2c1c(-c1cc3ccccc3o1)cn2[C@@H]1O[C@H](CO)[C@@H](O)[C@H]1O	inactive	> 20	> 20	inactive	inactive	inactive	75.6	2.05	13.6	> 44	inactive	> 44	8.95	inactive	> 20	75.3	inactive	> 20	inactive	> 20	Activity (Enterococcus faecalis): inactive; Activity (Pseudomonas aeruginosa [14]): inactive; IC50 (HCT-116 [15]): > 20 µM; Activity (Escherichia coli [16]): inactive; IC50 (A549): > 20 µM; IC50 (HCT-116 [17]): > 20 µM; IC50 (HepG2): > 20 µM; Activity (Candida parapsilosis): inactive
CSc1ncnc2c1c(-c1ccccc1)cn2[C@@H]1O[C@H](CO)[C@@H](O)[C@H]1O	inactive	> 20	> 20	inactive	inactive	inactive	> 100	23.3	> 44	> 44	inactive	> 44	> 20	inactive	> 20	> 100	inactive	> 20	inactive	> 20	Activity (Enterococcus faecalis): inactive; Activity (Pseudomonas aeruginosa [14]): inactive; IC50 (HCT-116 [15]): > 20 µM; Activity (Escherichia coli [16]): inactive; IC50 (A549): > 20 µM; IC50 (HCT-116 [17]): > 20 µM; IC50 (HepG2): > 20 µM; Activity (Candida parapsilosis): inactive
